Shown are actives, neighbours in structure and some others; about 1.9% of the full set was active somewhere.
Ins promoter up: MIN6 insulin promoter up-regulation | MIN6 insulin promoter-GFP reporter, high-content imaging; hits give high values | z-score at 5 µM | hit rate 0.3% among 190,000;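 active = z-score above 3 at 5 µM with at least 500 cells counted in the well; inconclusive = wells under 500 cells, flagged as cytotoxic or low count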
Autophagy mod: autophagy modulation, high-content screen. MEF GFP-LC3 puncta imaging; test concentration mostly 10 µM. calls only at 10 µM (by protocol). hit rate 0.98% among 190,000;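 active = percentage of spot-positive cells more than 3 SD above its plate mean, without a fluorescence outlier flag or 80% toxicity; inconclusive = no clear call, values can overlap the other calls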
MT stabilize HCS: microtubule stabilization, imaging screen; HeLa tubulin immunostaining HCS, 24 h; share of cells brighter than vehicle mean+2SD; % tubulin-high responders, % at 10 µM; hit rate 0.83% among 200,000; AID 2205;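 active = plate Z-score above 3 for both tubulin-high and condensed-nucleus cell shares, with cell loss under 80%, at 10 µM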;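 also: anti alpha tubulin signal scored within the nucleus-defined area of each cell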
bCat nuc transl: alters nuclear translocation of beta-catenin in HeLa cells. immunofluorescence imaging. nuclear translocation activity, % at 5 µM. hit rate 0.3% among 190,000. AID 1665;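 active = nuclear translocation activity above 50% at 5 µM, with a well cell count of 50 or more; inconclusive = wells under 50 cells across six images, flagged as toxic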;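 also: per-cell ratio of nuclear to cytoplasmic median beta-catenin stain intensity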
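test system = HeLa cells, endogenous beta-catenin | dosing = single 5 µM dose plus 0.02–20 µM confirmation series | times = compound treatment 24 h, 37°C, 5% CO2 | technique = beta-catenin immunofluorescence imaging with DAPI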
A number is an active result; i = inactive; ? = inconclusive; nt = not tested or not shown; + = active, no number.

SMILES	Ins promoter up	Autophagy mod	MT stabilize HCS	bCat nuc transl
Nc1nnc(CC(=O)Nc2ccccc2)s1	i	nt	nt	i
CCC(C)(C(=O)NC1CCCC1)N(C(=O)CNC(C)=O)c1ccccc1 (stereo not drawn)	3.46	i	i	i
O=C(NN1C(=O)c2cc(Br)ccc2NC1c1cc(Br)cc(Br)c1O)c1ccncc1 (stereo not drawn)	i	i	i	i
CCOc1ccc(/C=C/C(O)=C2/C(=O)NC3(C)CC2c2ccccc2O3)cc1OC (stereo not drawn)	i	+	i	nt
CCc1nc2ccccc2[nH]c1=O	i	nt	nt	i
CCCc1cc(C(=O)N/N=C/c2ccc(C)o2)c2ccccc2n1	i	i	43.6	i
Cc1cc(=O)[nH]c(NN=C2C3CC4CC(C3)CC2C4)n1	i	nt	nt	i
O=C(c1ccco1)N1CCN(C(=O)N2c3ccccc3Sc3ccccc32)CC1	i	+	13.9	i
NS(=O)(=O)c1cccc2cccnc12	5.5	i	i	i
COc1ccc(Cl)cc1NC(=O)CN(C)CC(=O)Nc1ccccc1N1CCOCC1	i	i	22	86
Cc1cccc2cc(C(c3nnnn3Cc3ccccc3)N3CCCc4ccccc43)c(=O)[nH]c12 (stereo not drawn)	nt	+	i	nt
Cc1cc(C(=O)N/N=C/c2ccco2)c2ccccc2n1	i	i	i	i
C=CCN1C(=O)/C(=C/c2ccc(N(C)C)cc2)S/C1=N\c1nnc(CC)s1	nt	+	i	i
c1ccc2c(c1)oc1c(NCCCn3ccnc3)ncnc12	i	+	i	i
CC(=O)Cc1nsc(NC(=O)c2ccc(-c3cccc(Cl)c3)o2)n1	i	i	13.7	i
C=C(C)COc1ccc(-c2[nH]ncc2Oc2ccc(OC)cc2)c(O)c1	i	nt	nt	i
CCn1c2ccccc2c2cc(/C=N/NC(=O)c3ccccc3C)ccc21	i	i	i	i
Cc1[nH]c2ccccc2c1Cc1nnc(SCC(N)=O)o1	4.82	i	i	i
COc1ccccc1/C=C/C(=O)NCc1cccnc1	i	i	i	i
O=[N+]([O-])c1ccc(N2N=C(c3ccco3)CC2c2ccccc2)cc1 (stereo not drawn)	nt	i	i	i
Cc1ccc(-n2cc(CNCCc3ncc(C)[nH]3)c(-c3ccc(F)cc3)n2)cc1	i	i	i	i
Cc1ccc(N(CC(=O)NCCc2ccc(F)cc2)S(=O)(=O)c2ccc(Cl)c([N+](=O)[O-])c2)c(C)c1	i	i	i	i
CCCc1c(-c2ccc(O)cc2)nn(-c2ccc(O)cc2)c1-c1ccc(O)cc1	i	nt	nt	i
CCN(CC)c1ccc(/C=N/NC(=O)c2ccccn2)cc1	nt	nt	nt	i
COC(=O)c1ccc(Oc2cc(C)nc(-n3nc(C)cc3C)n2)cc1	nt	i	20.0	nt
SMILES	Ins promoter up	Autophagy mod	MT stabilize HCS	bCat nuc transl
O=C(NCc1ccco1)C1CC(c2cccc([N+](=O)[O-])c2)=NO1 (stereo not drawn)	i	i	i	i
COc1ccc2nc(N3C(=O)/C(=C/c4ccc(Cl)cc4)NC3=S)sc2c1	i	+	i	i
CC(C)n1c(C(=O)OCC(=O)NCc2ccc3c(c2)OCO3)cc2occc21	i	i	i	i
Cc1ccc2c(c1)C=CC(C#N)N2C(=O)c1ccccc1 (stereo not drawn)	i	i	33.3	56.3
COc1cc(-c2cc(C(=O)Nc3ccc(S(=O)(=O)NCc4ccco4)cc3)c3ccccc3n2)cc(OC)c1OC	i	+	i	nt
Cc1nc2c(C)cccc2cc1C(=O)N/N=C/c1ccc(C(=O)O)cc1	i	i	i	i
O=C(NCc1ccco1)C1CC(c2ccccc2C(F)(F)F)=NO1 (stereo not drawn)	i	nt	nt	i
COc1ccccc1-c1cnnc(N/N=C/c2ccc(-c3cccc(Br)c3)o2)n1	i	i	i	i
COc1ccc2cc(CN(CC3CCCO3)C(=S)Nc3ccccc3)c(=O)[nH]c2c1 (stereo not drawn)	i	i	27.3	i
CCc1ccc(/C=C2/C(=O)N(c3ccccc3)C(=S)N2CC(=O)OC)s1	i	+	i	i
C/C(=N\NC(=O)CC1(C)OCCO1)c1cccs1	i	+	i	i
CC1CC(NC(=O)C2(C)CC2(Cl)Cl)CC(C)(C)C1 (stereo not drawn)	i	i	i	nt
COc1ccc(Nc2cc(C)nc3ccccc23)cc1	i	i	i	i
COCC(=O)n1nc(-c2ccccc2)nc1NCc1cccs1	i	i	i	i
CCOc1ccc(N=C2NC(=O)S/C2=C\c2ccc(N(C)C)cc2)cc1	i	+	i	i
O=C(CC12CC3CC(CC(C3)C1)C2)N1CCN(S(=O)(=O)c2cccs2)CC1	i	i	i	i
O=C(/C=C\c1ccco1)Nc1nc(-c2ccc3ccccc3c2)cs1	i	i	i	i
Cc1cc(C)n(-c2ccc(C(=O)OCC(=O)NCc3ccc(Cl)cc3)cc2)n1	i	i	i	i
Cc1ccc(C(=O)C2=C(O)C(=O)N(CCN3CCOCC3)C2c2ccccn2)o1 (stereo not drawn)	i	i	i	i
Cc1ccc(C(=O)c2cc([N+](=O)[O-])ccc2N2CCOCC2)c(C)c1	i	i	i	134.7
O=C(/C(=C\c1ccccc1)c1nc2ccccc2[nH]1)c1ccc(Cl)cc1	i	i	22.2	i
COc1cc(OC)c(CNC2CCCCCC2)cc1Br	i	i	i	i
CCCCn1cnc2c(cnn2-c2ccc(F)cc2)c1=O	nt	i	i	nt
O=C(CSc1nnc(-c2ccccc2)c(-c2ccccc2)n1)NCc1ccco1	i	i	42.7	i
Cc1cc(C)c(S(=O)(=O)N(C)c2ccccc2)c(C)c1	i	i	i	i
SMILES	Ins promoter up	Autophagy mod	MT stabilize HCS	bCat nuc transl
Cc1ccsc1/C=N\NC(=O)c1n[nH]c2c1CCC2	i	i	25.1	i
C=CCOc1c(Cl)cc(CNc2ccc(N(C)C)cc2)cc1OC	i	i	32	i
COC(=O)c1cc(C(=O)c2ccc(Cl)cc2)n2c(=O)/c(=C\N(C)C)sc12	nt	+	i	i
Fc1ccc(C2NCCn3cccc32)cc1 (stereo not drawn)	3.9	i	i	i
COc1ccc(-c2cn3cc(C(F)(F)F)cc(Cl)c3n2)cc1	i	i	16	i
Cc1ccc(C2=NN(C(=O)c3cccs3)C(c3ccccc3O)C2)cc1 (stereo not drawn)	i	+	i	i
O=C(Nc1ccc(N2CCCC2)cc1)c1cccc(F)c1	i	i	43	nt
O=C(Cn1nnc(-c2ccc(CN3CCOCC3)cc2)n1)N(c1ccccc1)c1ccccc1	nt	i	i	i
CCOc1ccccc1N1CCN(C(=O)C2c3ccccc3Oc3ccccc32)CC1	i	i	39.6	59.5
CCN(CC)c1ccc(/C=N/NC(=O)c2ccco2)c(O)c1	i	nt	nt	i
COc1cc(C(=O)N/N=C/c2ccsc2C)cc(OC)c1OC	i	i	i	163
CCOC(=O)N1CCN(C(=O)CSc2nnc(-c3ccc(C)c(C)c3)o2)CC1	i	i	i	nt
COc1ccc(S(=O)(=O)Nc2cc3c4c(oc3c3ccccc23)CC(C)(C)CC4=O)cc1	i	i	20.0	i
